For series [1], the target named is T1, Anoctamin-1 (Homo sapiens) (UniProt Q5XXA6).
T1 sequence (whole entry): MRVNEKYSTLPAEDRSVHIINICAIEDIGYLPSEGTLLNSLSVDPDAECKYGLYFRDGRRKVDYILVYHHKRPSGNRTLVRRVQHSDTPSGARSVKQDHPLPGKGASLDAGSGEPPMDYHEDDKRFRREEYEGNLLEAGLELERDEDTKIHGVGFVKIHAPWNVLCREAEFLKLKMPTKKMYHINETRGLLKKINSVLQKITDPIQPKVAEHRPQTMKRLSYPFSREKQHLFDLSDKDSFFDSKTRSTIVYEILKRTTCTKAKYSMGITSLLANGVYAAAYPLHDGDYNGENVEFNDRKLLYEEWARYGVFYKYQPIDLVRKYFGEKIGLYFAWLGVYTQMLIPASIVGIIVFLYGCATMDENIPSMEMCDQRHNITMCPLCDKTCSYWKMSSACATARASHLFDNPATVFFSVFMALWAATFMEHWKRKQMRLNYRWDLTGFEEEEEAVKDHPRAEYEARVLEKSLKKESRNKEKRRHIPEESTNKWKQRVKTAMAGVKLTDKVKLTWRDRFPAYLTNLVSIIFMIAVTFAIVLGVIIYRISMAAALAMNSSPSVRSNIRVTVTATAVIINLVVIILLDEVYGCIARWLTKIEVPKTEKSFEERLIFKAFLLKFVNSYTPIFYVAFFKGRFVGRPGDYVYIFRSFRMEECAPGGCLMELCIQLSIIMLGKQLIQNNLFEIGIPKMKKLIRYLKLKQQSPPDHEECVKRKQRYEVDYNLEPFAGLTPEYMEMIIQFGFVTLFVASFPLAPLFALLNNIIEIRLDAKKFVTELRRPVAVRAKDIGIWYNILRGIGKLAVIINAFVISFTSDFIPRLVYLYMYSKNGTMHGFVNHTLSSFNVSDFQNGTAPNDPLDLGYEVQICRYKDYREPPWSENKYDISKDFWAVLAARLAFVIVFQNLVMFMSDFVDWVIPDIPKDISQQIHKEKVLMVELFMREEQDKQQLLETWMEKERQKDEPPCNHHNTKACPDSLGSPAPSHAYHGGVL
Conditions: 1 uM.

Series [2] addresses T2, Anoctamin-1 (Mus musculus) (UniProt Q8BHY3).
T2 sequence (whole entry): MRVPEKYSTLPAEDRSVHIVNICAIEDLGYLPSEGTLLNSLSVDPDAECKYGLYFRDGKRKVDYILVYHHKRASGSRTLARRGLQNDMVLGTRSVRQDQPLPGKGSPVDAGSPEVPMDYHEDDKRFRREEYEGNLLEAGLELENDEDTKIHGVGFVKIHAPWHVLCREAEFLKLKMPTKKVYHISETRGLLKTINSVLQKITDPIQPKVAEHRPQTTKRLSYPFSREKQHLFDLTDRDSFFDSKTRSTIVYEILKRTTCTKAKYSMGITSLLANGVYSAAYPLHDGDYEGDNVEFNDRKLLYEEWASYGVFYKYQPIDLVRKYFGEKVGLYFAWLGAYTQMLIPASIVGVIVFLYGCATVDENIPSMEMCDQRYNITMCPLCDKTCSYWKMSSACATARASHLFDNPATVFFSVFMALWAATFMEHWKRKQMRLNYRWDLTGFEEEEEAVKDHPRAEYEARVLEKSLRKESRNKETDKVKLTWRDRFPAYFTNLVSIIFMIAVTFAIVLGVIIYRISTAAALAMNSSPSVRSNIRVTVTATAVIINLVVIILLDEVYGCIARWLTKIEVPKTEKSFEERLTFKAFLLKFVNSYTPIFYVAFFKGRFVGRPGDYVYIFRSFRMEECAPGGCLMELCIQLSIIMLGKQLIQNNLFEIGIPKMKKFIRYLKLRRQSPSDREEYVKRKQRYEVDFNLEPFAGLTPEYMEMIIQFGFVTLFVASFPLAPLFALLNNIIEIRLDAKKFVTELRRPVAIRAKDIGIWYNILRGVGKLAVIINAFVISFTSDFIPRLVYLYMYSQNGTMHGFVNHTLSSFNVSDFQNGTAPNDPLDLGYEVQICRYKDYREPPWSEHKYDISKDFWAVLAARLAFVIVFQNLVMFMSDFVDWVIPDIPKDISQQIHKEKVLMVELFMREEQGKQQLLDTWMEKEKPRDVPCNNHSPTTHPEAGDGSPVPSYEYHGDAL
Description: Inhibition of TMEM16A in CD1 mouse ileum assessed as reduction in intestinal smooth muscle contraction. In short, it runs like this:
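Ileal segments of ~2 cm from adult CD1 mice killed by avertin overdose (200 mg/kg), ends tied, mounted on a force transducer. […] Stabilised 60 min at 0.5 g resting tension with changes every 15 min. Compound added to the bath; spontaneous isometric contractions recorded; three separate experiments.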

Series [3] concerns the target T1, Anoctamin-1 (Homo sapiens). The note with it: 1 uM. The source holds these as a separate data set.
A short description of series [4]: Metabolic stability in rat liver microsomes assessed as compound remaining in presence of NADPH at 10 uM after 180 mins by LC/MS analysis. Conditions: read-out: Stability. It is filed as ADME, microsome. In short, it runs like this: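 10 μM compound shaken at 37 °C with rat liver microsomes (1 mg protein/mL) in 100 mM potassium phosphate buffer with 1 mM NADPH, sampled at 2–180 min. Quenched on ice with ice-cold ethyl acetate, centrifuged, supernatant dried and redissolved. Parent compound quantified by C₁₈ reverse-phase LC/MS (5–95% acetonitrile gradient); mean ± SEM, n=3.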
In general terms: Liver microsomes are vesicles of endoplasmic reticulum, rich in cytochrome P450 enzymes.

A short description of series [5]: Kinetic aqueous solubility of compound in PBS by titration method. The class given is physicochemical. The note with it: buffer. In a few lines:
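Increasing quantities of a 30 mM DMSO stock added to 2 mL aliquots of PBS. Kinetic solubility taken from the titration point.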

The nature of series [6]: Stability of compound in aqueous solution at 100 uM after 2 days by ESI-LCMS analysis. It is filed as physicochemical. The note with it: read-out: Stability. In a few lines:
(§1)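 Duplicate samples of 100 μM compound in H₂O (20% DMSO) with 100 μM 5-chloro-3-phenyl-2,1-benzisoxazole as internal standard. Kept at 25 °C for 3 days and analysed daily by ESI-LCMS for the parent compound and the oxalamic acid degradation product.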

A short description of series [7]: Stability of compound in aqueous solution at 100 uM after 1 day by ESI-LCMS analysis. Conditions: read-out: Stability. It is filed as physicochemical. In short, it runs like this: as §1
Series [8] has as its target T1, Anoctamin-1 (Homo sapiens). Conditions: 1 uM. This is another data set of the same source.
In series [9] the target is Cystic fibrosis transmembrane conductance regulator (Homo sapiens) (UniProt P13569). Kind of series: Inhibition of human wild type CFTR expressed in FRT cells co-expressing halide sensitive YFP-H148Q assessed as reduction in forskolin induced cAMP activated chloride conductance by measuring decrease in iodide influx after 15 mins by fluorescence assay. It is filed as cell-based. In a few lines: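 FRT cells co-expressing YFP and wild-type CFTR, washed with PBS. Incubated 15 min with compound in PBS containing 20 μM forskolin. Plate reader baseline 2 s, then 12 s after rapid addition of I⁻-containing solution; initial I⁻ influx rate computed.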
Sequence of Cystic fibrosis transmembrane conductance regulator (Homo sapiens) (P13569 whole entry, looked up): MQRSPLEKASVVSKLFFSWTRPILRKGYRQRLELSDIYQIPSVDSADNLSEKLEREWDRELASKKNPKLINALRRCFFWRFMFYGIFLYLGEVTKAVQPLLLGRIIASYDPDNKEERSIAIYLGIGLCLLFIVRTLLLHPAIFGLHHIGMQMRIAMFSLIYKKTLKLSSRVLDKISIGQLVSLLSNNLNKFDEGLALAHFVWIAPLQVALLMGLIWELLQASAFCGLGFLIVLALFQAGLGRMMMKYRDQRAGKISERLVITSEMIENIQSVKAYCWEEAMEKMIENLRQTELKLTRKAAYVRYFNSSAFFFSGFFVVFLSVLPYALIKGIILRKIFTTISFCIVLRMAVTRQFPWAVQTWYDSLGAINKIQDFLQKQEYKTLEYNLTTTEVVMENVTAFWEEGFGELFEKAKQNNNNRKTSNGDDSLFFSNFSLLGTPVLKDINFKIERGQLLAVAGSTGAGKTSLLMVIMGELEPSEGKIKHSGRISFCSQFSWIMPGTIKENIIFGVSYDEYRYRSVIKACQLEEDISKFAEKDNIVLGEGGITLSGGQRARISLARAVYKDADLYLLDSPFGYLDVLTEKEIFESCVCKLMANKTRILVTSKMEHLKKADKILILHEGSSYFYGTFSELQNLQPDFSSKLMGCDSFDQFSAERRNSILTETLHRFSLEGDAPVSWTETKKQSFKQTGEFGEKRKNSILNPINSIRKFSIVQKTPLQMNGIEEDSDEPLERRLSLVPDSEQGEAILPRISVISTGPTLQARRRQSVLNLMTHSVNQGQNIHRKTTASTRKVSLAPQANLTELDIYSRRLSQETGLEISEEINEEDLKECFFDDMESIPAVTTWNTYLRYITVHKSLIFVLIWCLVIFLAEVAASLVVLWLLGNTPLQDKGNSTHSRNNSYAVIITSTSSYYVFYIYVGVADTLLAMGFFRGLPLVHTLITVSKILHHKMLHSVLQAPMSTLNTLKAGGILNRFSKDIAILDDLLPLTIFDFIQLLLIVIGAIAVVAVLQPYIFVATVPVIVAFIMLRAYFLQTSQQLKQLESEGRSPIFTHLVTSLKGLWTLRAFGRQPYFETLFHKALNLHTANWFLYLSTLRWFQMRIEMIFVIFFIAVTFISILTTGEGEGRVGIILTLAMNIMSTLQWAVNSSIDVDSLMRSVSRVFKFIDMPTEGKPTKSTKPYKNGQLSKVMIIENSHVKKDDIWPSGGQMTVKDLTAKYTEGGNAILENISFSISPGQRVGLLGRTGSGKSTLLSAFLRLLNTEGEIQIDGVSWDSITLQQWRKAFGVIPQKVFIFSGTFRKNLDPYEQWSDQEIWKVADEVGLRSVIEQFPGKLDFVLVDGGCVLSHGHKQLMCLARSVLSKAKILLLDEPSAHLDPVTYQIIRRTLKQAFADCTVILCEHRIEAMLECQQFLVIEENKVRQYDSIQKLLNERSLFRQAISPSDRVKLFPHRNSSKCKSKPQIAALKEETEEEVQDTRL

Series [10] is described as follows: Stability of compound in DMSO. It is filed as physicochemical.
Series [11] is described as follows: Cytotoxicity against human HT-29 cells assessed as cell survival at 5 uM after 8 hrs by alamar blue assay relative to control. It is filed as cell-based. The note with it: read-out: Survival. In short, it runs like this:
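Cells cultured overnight, then exposed to compound at 5 μM for 8 h. Viability read by Alamar Blue per kit instructions. Table reports n=3.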
On the technique in general: Alamar Blue is a resazurin reagent that responds to reducing activity.

For series [12], the target named is T1, Anoctamin-1 (Homo sapiens). Conditions: 250 nM.
Series [13] deals with T1, Anoctamin-1 (Homo sapiens). The note with it: 250 nM. The source holds these as a separate data set.

Each structure is given as a SMILES string. Active and inactive are the calls of the source. No cut-off for these calls is given here.

This note sets out measurements from ChEMBL document CHEMBL4014325.

In the case of `Cc1ccccc1NC(=O)c1c(NC(=O)C(F)(F)Br)sc2c1CCCCC2`, the inhibition result in series [1], in [3], in [8] and in series [12] was “Active” throughout. Moreover, the inhibition result in [2] was “Dose-dependent effect”. Moreover, the remaining at 3 h, 10 µM in series [4] stood at 30%. The same compound yielded a Kinetic_solubility in series [5] of 40 µg/mL. In addition, the remaining at 48 h, 100 µM in series [6] worked out at 30%. Besides, the remaining at 24 h, 100 µM in series [7] is 72%. Also, the inhibition entry in series [9] and in series [13] was “inactive” throughout. The Stability in series [10] is over 6 months. Moreover, the viability at 8 h, 5 µM in series [11] is 97%.
